Structures are written as SMILES. A value given as a limit tells only on which side of the number the result lay.

The target in data set [1] is Peptidyl-prolyl cis-trans isomerase F, mitochondrial (Mus musculus) (UniProt Q99KR7). In words: Inhibition of cyclophilin D in mouse HT22 cells assessed as reduction in amyloid beta (1 to 42) induced mitochondrial permeability transition pore opening by measuring increase in green to red fluorescence ratio at 5 uM pretreated for 10 mins followed by amyloid beta (1 to 42) stimulation measured at 1 hr interval for 3 hrs by JC-1 dye based fluorescence assay relative to control. Further details: scale not given: the % may be the effect or the level left. The data set is classed as cell-based. Put shortly:
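HT-22 cells, 30,000 per well, loaded with JC-1 at 7.5 µM final in phenol red-free Opti-MEM for 1 h 15 min at 37 °C, then PBS-washed. Compound at 5 µM for 10 min at 37 °C, then Aβ1-42 (5 µM solution) added. Red (ex/em 530/580 nm) and green (485/530 nm) fluorescence read hourly for 3 h. Green/red ratio normalized to the Aβ-alone control as 100%.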

The test system of data set [2] is N2a. In words: Induction of reactive oxygen species production in mouse Neuro2a cells assessed as H2O2 level at 10 uM after 6 hrs by ROS-Glo luminescence assay relative to control. The data set is classed as cell-based. Put shortly:
(§1)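 Neuro-2a cells, 2000 per well, given compounds from 10-dose 3-fold serial dilutions of 10 mM DMSO stocks. H2O2 substrate added immediately, then 6 h at 37 °C, 5% CO2. ROS-Glo detection reagent added for 20 min at RT, then luminescence read. H2O2 expressed as fold of untreated, with IC50 fitted from the dose series.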

In data set [3] the test system is N2a. In words: Inhibition of reactive oxygen species production in mouse Neuro2a cells assessed as decrease in H2O2 levels after 6 hrs by ROS-Glo luminescence assay. Type of data set: functional, cell-based. Put shortly: as §1
A short description of data set [4]: Cytotoxicity against mouse Neuro2a cells assessed as cell viability at 10 uM after 72 hrs by MTT assay relative to control. Type of data set: cell-based, N2a. The settings on record: read-out: Activity. Put shortly: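 Neuro-2a cells grown in EMEM with 10% FBS and penicillin/streptomycin. A 10 mM DMSO stock was diluted 3-fold over 10 doses in DMSO, and 2000 cells were added per well. Incubated 72 h at 37 °C, 5% CO2. MTT added for 4 h, then solubilization/stop solution for 1 h. Absorbance read at 590 nm. Viability is from color intensity, with IC50 fitted to a sigmoidal dose-response curve.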
For orientation: Formazan colour is commonly taken as a measure of viable cells.

Data set [5] deals with N2a. Description: Cytotoxicity against mouse Neuro2a cells assessed as cell viability after 72 hrs by MTT assay. The data set is classed as ADME, cell-based.
Data set [6] deals with Peptidyl-prolyl cis-trans isomerase F, mitochondrial (Mus musculus) (UniProt Q99KR7). In words: Inhibition of Cyclophilin D in mouse HT22 cells assessed as neuroprotective activity against amyloid beta (1 to 42) induced impairment of ATP production by measuring cell viability at 5 pretreated for 10 mins followed by amyloid beta (1 to 42) stimulation measured after 7 hrs by luciferase based assay relative to control. Put shortly: (§2)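 HT-22 cells, 10,000 per well, seeded one day before. Cells pretreated 10 min at 37 °C with compound, then Aβ1-42 added, and incubated 7 h. Cells were washed, lysed in 1% Triton X-100/TBST, and equal protein amounts (BCA) assayed for ATP by luciferase. Recovery was calculated against the Aβ-treated vehicle control. ATP viability comes from samples without Aβ.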
Sequence of Peptidyl-prolyl cis-trans isomerase F, mitochondrial (Mus musculus) (Q99KR7 whole entry): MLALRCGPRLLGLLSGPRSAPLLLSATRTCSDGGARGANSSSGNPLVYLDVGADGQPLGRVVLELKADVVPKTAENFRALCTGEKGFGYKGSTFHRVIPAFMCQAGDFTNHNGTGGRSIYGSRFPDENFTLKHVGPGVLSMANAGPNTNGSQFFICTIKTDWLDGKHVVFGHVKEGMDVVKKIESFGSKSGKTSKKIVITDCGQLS

The target is the same in data set [7]. Description: Inhibition of Cyclophilin D in mouse HT22 cells assessed as neuroprotective activity against amyloid beta (1 to 42) induced impairment of ATP production by measuring assessed as recovery of ATP production at 5 uM pretreated for 10 mins followed by amyloid beta (1 to 42) stimulation measured after 7 hrs by luciferase based assay relative to control. Type of data set: cell-based. On the set-up: scale not given: the % may be the effect or the level left. Put shortly: as §2

For data set [8] the target is unchanged. In words: Inhibition of Cyclophilin D in mouse HT22 cells assessed as reduction in amyloid beta (1 to 42) induced reactive oxygen species production at 5 uM after 6 hrs by CMH2DCFDA dye based fluorescence assay relative to control. The data set is classed as cell-based. Put shortly: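 HT-22 cells, 10,000 per well, treated with compound plus Aβ1-42 in Opti-MEM for 6 h. Cells loaded with CM-H2DCFDA (diluted from 1 mM stock) in HBSS for 30 min at 37 °C, then Hoechst added. Total fluorescence intensity per well taken from high-content imaging. Inhibition expressed as percent of the Aβ-induced signal increase.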

A short description of data set [9]: Cytotoxicity against mouse HT22 cells assessed as cell viability at 5 uM after 24 hrs by MTT assay relative to control. Type of data set: cell-based, HT-22. The settings on record: read-out: Activity. Put shortly:
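HT-22 cells, 5000 per well, seeded one day before the assay. Compound solution added, then cells incubated 24 h at 37 °C. MTT added for 2 h at 37 °C. Formazan dissolved in 10% Triton X-100 in isopropanol with 0.1 M HCl for 1 h at room temperature, then absorbance read. Viability relative to vehicle control, without Aβ.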

The target of data set [10] is Peptidyl-prolyl cis-trans isomerase F, mitochondrial (Mus musculus) (UniProt Q99KR7). Description: Inhibition of Cyclophilin D in mouse HT22 cells assessed as reduction in amyloid beta (1 to 42) induced decrease in cell viability at 5 uM after 24 hrs by MTT assay relative to control. The data set is classed as cell-based. Put shortly: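 HT-22 cells, 5000 per well, pretreated 10 min with compound, then Aβ1-42 added and incubated 24 h at 37 °C. MTT added for 2 h, then acidified Triton/isopropanol solubilization, and absorbance read at 570 nm. Percent inhibition calculated relative to vehicle control with Aβ.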

The nature of data set [11]: Effective permeability of the compound at pH 7.4 at 50 uM after 4 hrs by PAMPA. The data set is classed as physicochemical. The settings on record: read-out: Peff. Put shortly:
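BBB-PAMPA (double-sink) setup. 10 mM DMSO stocks were diluted to 50 µM in buffer pH 7.4 as the donor, with brain sink buffer as the acceptor. Incubated 4 h at 26 °C. Donor, acceptor and reference concentrations measured by UV (230–498 nm), and Pe calculated on a double-sink basis.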

Data set [12] deals with Voltage-gated inwardly rectifying potassium channel KCNH2 (Homo sapiens, UniProt Q12809). In words: Displacement of [3H]-Astemizole from human ERG expressed in HEK293 cell membranes measured after 1 hr by microbeta counting method. Put shortly:
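Radioligand binding to membranes (2.5 µg) from HEK-293 cells expressing hERG. Buffer was 50 mM Hepes pH 7.4 with 60 mM KCl, 0.1% BSA and 4 nM [3H]astemizole, incubated 1 h at RT. Samples filtered through PEI-soaked filtermat. Non-specific binding defined with 0.1 µM astemizole. Used 5–6 test concentrations in duplicate, with isotherms from two assays.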
(In general: Loss of bound radioactivity is the signal in a displacement assay; it reports binding, not function.)

Sequence of Voltage-gated inwardly rectifying potassium channel KCNH2 (Q12809 whole entry): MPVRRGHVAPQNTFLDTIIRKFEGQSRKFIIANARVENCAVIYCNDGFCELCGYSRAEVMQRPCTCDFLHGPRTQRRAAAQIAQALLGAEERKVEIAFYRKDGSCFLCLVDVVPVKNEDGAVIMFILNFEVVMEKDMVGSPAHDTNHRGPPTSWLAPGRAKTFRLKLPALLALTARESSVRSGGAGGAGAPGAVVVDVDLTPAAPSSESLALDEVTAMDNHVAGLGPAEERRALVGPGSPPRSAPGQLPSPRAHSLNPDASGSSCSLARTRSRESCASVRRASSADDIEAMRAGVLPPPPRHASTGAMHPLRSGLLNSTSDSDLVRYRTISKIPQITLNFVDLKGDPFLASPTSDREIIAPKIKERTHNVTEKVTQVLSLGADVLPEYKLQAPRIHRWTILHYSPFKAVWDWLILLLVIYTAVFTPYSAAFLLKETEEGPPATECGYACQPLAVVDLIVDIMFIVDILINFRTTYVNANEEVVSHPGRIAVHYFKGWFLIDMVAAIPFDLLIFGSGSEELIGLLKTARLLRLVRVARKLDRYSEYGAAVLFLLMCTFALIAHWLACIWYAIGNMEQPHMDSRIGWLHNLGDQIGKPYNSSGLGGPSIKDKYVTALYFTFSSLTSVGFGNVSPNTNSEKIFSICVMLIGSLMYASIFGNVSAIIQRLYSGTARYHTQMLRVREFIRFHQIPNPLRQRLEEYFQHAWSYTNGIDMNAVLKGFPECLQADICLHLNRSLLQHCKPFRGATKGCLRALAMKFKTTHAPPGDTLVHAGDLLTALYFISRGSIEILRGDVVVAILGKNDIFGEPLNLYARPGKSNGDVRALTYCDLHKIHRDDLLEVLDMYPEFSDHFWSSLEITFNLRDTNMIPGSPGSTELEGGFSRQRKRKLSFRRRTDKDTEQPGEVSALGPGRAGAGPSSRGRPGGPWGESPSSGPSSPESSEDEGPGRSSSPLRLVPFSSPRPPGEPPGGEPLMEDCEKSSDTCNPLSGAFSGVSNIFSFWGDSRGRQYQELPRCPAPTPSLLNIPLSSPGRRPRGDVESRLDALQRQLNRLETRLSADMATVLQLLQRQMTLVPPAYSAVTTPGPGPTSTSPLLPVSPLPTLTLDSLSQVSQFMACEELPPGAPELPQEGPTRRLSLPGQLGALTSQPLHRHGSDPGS

For the compound `O=C(Nc1ncccc1OCc1cccc(Cl)c1)NC1CCCCCC1`, the Activity in [1] turned out to be 46%.
Regarding `CC(C)(C)NC(=O)Nc1ncccc1OCc1cccc(F)c1`, the values for the Activity in data set [1], in [6] and in data set [7] were 44%, 129% and 45%, respectively. Besides, in the data set on N2a [2], the “fold change (FC)” value amounted to 0.94. In addition, the IC50 in the data set on N2a [3] and with N2a [5] was above 10 µM throughout. Besides, the viability at 72 h, 10 µM in data set [4] worked out at 95.8%.
For `CCNC(=O)Nc1ncccc1OCc1cccc(F)c1`, the Activity was 14% in [1], 102% in data set [6] and 41% in [7]. Besides, the “fold change (FC)” value with N2a [2] is listed as 1.14. Further, the half-maximal inhibitory concentration (IC50) with N2a [3] and in the data set with N2a [5] was above 10 µM in each case. Besides, the viability at 72 h, 10 µM in [4] is 96.6%.
Take `CC(C)(C)NC(=O)Nc1ncccc1OCc1cccc(Cl)c1`: the Activity in [1] was found to be 176%.
Same read-out and setting: next, `O=C(NCCCl)Nc1ncccc1OCc1ccccc1`: 169%; `CCNC(=O)Nc1ncccc1OCc1ccc(F)cc1`: 127%.
Same read-out and setting: next, `O=C(NCCCl)Nc1ncccc1OCc1cccc(Cl)c1`: 73%; `CCNC(=O)Nc1ncccc1OCc1ccccc1Cl`: 49%.
Regarding `CN[C@@H]1C[C@H]2O[C@@](C)([C@@H]1OC)n1c3ccccc3c3c4c(c5c6ccccc6n2c5c31)C(=O)NC4` [STAUROSPORINE], the viability at 72 h, 10 µM in data set [4] is 1.3%.
Take `CC(C)(C)NC(=O)Nc1ncccc1OCc1ccc(Cl)cc1`: the results for the Activity in [1], in data set [6] and in data set [7] were 35%, 104% and 13%, respectively. Further, the “fold change (FC)” value with N2a [2] is 0.91. For the same compound, the IC50 with N2a [3] and with N2a [5] was above 10 µM each time. For the same compound, the viability at 72 h, 10 µM in [4] was 93.1%.
Regarding `O=C(Nc1ncccc1OCc1cccc(F)c1)NC1CCCCCC1`, in data set [1], the Activity stood at 91%.
On the same count and under the same terms, next, `CC(C)(C)CC(C)(C)NC(=O)Nc1ncccc1OCc1ccccc1Cl`: 21%; `O=C(NCCCl)Nc1ncccc1OCc1ccc(Cl)cc1`: 131%; `O=C(NCCCl)Nc1ncccc1OCc1ccc(F)cc1`: 64%.
As to `CC(C)(C)NC(=O)Nc1ncccc1OCc1ccccc1`, the Activity in data set [1] worked out at 23%; in data set [6], 103%; in [7] it was 72%. Also, in the data set on N2a [2], the “fold change (FC)” value was 0.92. In addition, the IC50 with N2a [3] and in the data set on N2a [5] was above 10 µM throughout. Further, the viability at 72 h, 10 µM in [4] came to 106%. Moreover, the inhibition was determined as 95% in data set [8] and 11% in [10]. Moreover, in [9], the viability at 24 h, 5 µM came to 92%. Further, the Papp at 4 h, 50 µM in data set [11] amounted to 45.1 ×10⁻⁶ cm/s.
With `CC(C)(C)CC(C)(C)NC(=O)Nc1ncccc1OCc1cccc(F)c1`, the Activity is 31% in data set [1], 30% in data set [6] and -140% in [7]. In the data set on N2a [2], the “fold change (FC)” value came to 1.02. Further, the IC50 in the data set with N2a [3] and with N2a [5] was above 10 µM throughout. In data set [4], the viability at 72 h, 10 µM was found to be 101%.
As for `Cn1c(=O)c2[nH]cnc2n(C)c1=O.O` [THEOPHYLLINE], the Papp at 4 h, 50 µM in data set [11] was found to be 0.29 ×10⁻⁶ cm/s.
Consider `O=C(NCCCl)Nc1ncccc1OCc1ccccc1Cl`, for which the Activity in [1] came to 41%.
The same measure, in the same setting: next, `CCNC(=O)Nc1ncccc1OCc1ccc(Cl)cc1`: 94%.
Consider `O=C(NCCN1CCNCC1)Nc1ncccc1OCc1ccccc1`, for which the Activity is 16% in [1], 78% in data set [6] and 87% in data set [7]. Further, the “fold change (FC)” value in the data set with N2a [2] is listed as 0.97. For the same compound, the values for the IC50 (in the data set on N2a [3]; in the data set on N2a [5]; in data set [12]) were above 10 µM, above 10 µM and above 28.7 µM, respectively. In data set [4], the viability at 72 h, 10 µM was found to be 102%. The inhibition in data set [8] came out at 97%; in data set [10], 81%. Moreover, the viability at 24 h, 5 µM in data set [9] was 133%. Besides, the Papp at 4 h, 50 µM in [11] came out at 20.6 ×10⁻⁶ cm/s.
Turning to `CC(C)(C)NC(=O)Nc1ncccc1OCc1ccc(F)cc1`, the Activity in [1] amounted to 49%.
Take `O=C(Nc1ncccc1OCc1ccccc1Cl)NC1CCCCCC1`: the Activity in data set [1] is 41%.
Consider `CC(=O)[C@H]1CC[C@H]2[C@@H]3CCC4=CC(=O)CC[C@]4(C)[C@H]3CC[C@]12C` [PROGESTERONE], for which, in data set [11], the Papp at 4 h, 50 µM was 48.8 ×10⁻⁶ cm/s.
On to `O=C(Nc1ncccc1OCc1ccc(F)cc1)NC1CCCCCC1`, for which the values for the Activity in data set [1], in [6] and in data set [7] were 28%, 99% and 40%, respectively. Also, in the data set on N2a [2], the “fold change (FC)” value turned out to be 0.91. The IC50 in the data set on N2a [3] and in the data set on N2a [5] was above 10 µM throughout. Moreover, the viability at 72 h, 10 µM in data set [4] was determined as 93.2%.
Consider `O=C(NCCN1CCNCC1)Nc1ncccc1OCc1cccc(Cl)c1`, for which the Activity in [1] amounted to 48%.
As for `NC(=O)CN1CCCC1=O`, the Activity in [6] was found to be 88%; in data set [7], 127%. The inhibition in [8] was found to be 129%; in [10] it was 29%. The viability at 24 h, 5 µM in data set [9] was found to be 132%.
Regarding `O=C(Nc1ncccc1OCc1ccc(Cl)cc1)NC1CCCCCC1`, the results for the Activity in data set [1], in [6] and in [7] were 19%, 105% and 47%, respectively. For the same compound, the “fold change (FC)” value in the data set with N2a [2] is reported as 1.15. Further, the half-maximal inhibitory concentration (IC50) with N2a [3] and with N2a [5] was above 10 µM in each case. Further, in data set [4], the viability at 72 h, 10 µM amounted to 85.2%.
`O=C(Nc1ncccc1OCc1ccccc1)NC1CCCCCC1`: the Activity in [1] is 130%.
For `CC1=CC(=O)c2ccccc2C1=O` [MENADIONE], the “fold change (FC)” value in the data set on N2a [2] is reported as 6.94. For the same compound, the IC50 in the data set with N2a [3] was determined as 2.69 µM.
With `CC(C)(C)CC(C)(C)NC(=O)Nc1ncccc1OCc1cccc(Cl)c1`, the Activity in data set [1] came out at 50%.

As a reminder, the IC50 is the concentration that inhibits the measured activity by half. The inhibition is the drop in the measured response relative to a control, in per cent.

Source of the values: ChEMBL document CHEMBL4004826, “Discovery of 1-(3-(benzyloxy)pyridin-2-yl)-3-(2-(piperazin-1-yl)ethyl)urea: A new modulator for amyloid beta-induced mitochondrial dysfunction” (Eur J Med Chem, 2017).
